Each structure is given as a SMILES string. Active and inactive are the calls of the source. The rule behind the calls is not given here.

One experiment deals with HUVE12. Briefly: Protection against hydrogen peroxide-induced apoptosis in human HUVE12 cells. Format: functional, cell-based. The method, boiled down:
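HUVE-12 cells in DMEM with 10% newborn calf serum at 37 °C, 5% CO2. Pretreated 30 min with compound (0.1, 1.0, 10.0 µM; also 0.1–10.0 µM series) or 0.02% DMSO vehicle, then 1 mM H2O2 for 24 h. Trypsinized, fixed in 70% ice-cold ethanol, stained with PI/RNase A 15 min at 37 °C; apoptosis by flow cytometry. Three independent experiments.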
Regarding `COc1ccc(-c2coc3cc(OC(F)F)cc(OC)c3c2=O)cc1`, the outcome was Active.

A further experiment has as its system HUVE12. Briefly: Reversal of hydrogen peroxide-induced LDH activity in human HUVE12 cells. Format: functional, cell-based. A digest of the protocol: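 HUVE-12 cells pretreated 30 min with compound (0.1–10.0 µM) or 0.02% DMSO vehicle, then 1 mM H2O2 for 24 h at 37 °C. Medium sampled before harvest; LDH activity measured by colorimetric kit as a marker of cell injury. Average of three experiments.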
Regarding `O=c1c(-c2ccc(OCc3ccccc3)cc2)coc2cc(OC(F)F)cc(OCc3ccccc3)c12`, the result was Active.

For `CCCCCCCCCOc1ccc(-c2coc3cc(OC(F)F)cc(OCCCCCCCCC)c3c2=O)cc1`, the outcome was Active.

For `CCCCCCCOc1ccc(-c2coc3cc(OC(F)F)cc(OCCCCCCC)c3c2=O)cc1`, the result was Active.

`CCOc1ccc(-c2coc3cc(OC(F)F)cc(OCC)c3c2=O)cc1`: the result was Active.

Regarding `O=c1c(-c2ccc(OC(F)F)cc2)coc2cc(OC(F)F)cc(O)c12`, the outcome was Active.

For `COc1ccc(-c2coc3cc(OC(F)F)cc(OC)c3c2=O)cc1`, the outcome was Active.

With `CCCOc1ccc(-c2coc3cc(OC(F)F)cc(OCCC)c3c2=O)cc1`, the outcome was Active.

Consider `CC(C)C/C=C/Oc1ccc(-c2coc3cc(OC(F)F)cc(O/C=C/CC(C)C)c3c2=O)cc1`, for which the result was Active.

Regarding `O=c1c(-c2ccc(O)cc2)coc2cc(O)cc(O)c12`, the result was Active.

As to `CCCCCCCCOc1ccc(-c2coc3cc(OC(F)F)cc(OCCCCCCCC)c3c2=O)cc1`, the result was Active.

With `O=c1c(-c2ccc(O)cc2)coc2cc(OC(F)F)cc(O)c12`, the outcome was Active.

These data come from ChEMBL document CHEMBL1140812, “Synthesis of genistein derivatives and determination of their protective effects against vascular endothelial cell damages caused by hydrogen peroxide” (Bioorg Med Chem Lett, 2008).
